Bioassay records (PubChem)
TLR9-MyD88 block = inhibitors of human TLR9-MyD88 binding. CHO BLA complementation TLR9-MyD88, CCF4 FRET ratio. inhibition, % at 4.98 µM. AID 504734. 340,000 compounds, 0.21% hits;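 active means inhibition above the mean over all tested compounds plus 3 SD, cut at about 21% in these data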;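 further: 0% = DMSO only wells and 100% = clavulanate BLA inhibitor control wells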
beta cell repl = MIN6 beta-cell proliferation induction; proliferation, % at 10 µM; 330,000 compounds, 0.29% hits; MIN6 cells proliferation, ATPlite luminescence, 48 h; cells starved in 0.2% serum; 100% = growth in 10% serum; AID 2380;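 active means compounds whose signal lies at least 3.5 SD above the mean of all wells on their plate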;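 further: 0% = DMSO-treated cells in low-serum medium and 100% = 10% serum control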
TLR4-MyD88 BLA = inhibitors of human TLR4-MyD88 binding | O00206+Q99836 | HeLa CL3-4 TLR4/MyD88 BLA complementation, FRET ratio | inhibition, % at 8.4 µM | 200,000 compounds, 0.18% hits; in the data active means inhibition above about 25%;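 further: 0% = vehicle and 100% = reference inhibitor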
MC4R antagonist = human MC4R antagonism in cAMP assay | P32245 | MC4R-expressing cells, MTII-stimulated cAMP, LANCE TR-FRET | inhibition, % at 6.5 µM | 360,000 compounds, 0.48% hits | AID 540295;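 active means inhibition above its plate's cutoff, the mean of tested wells on that plate plus 3 SD, cut at about 29% in these data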;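 further: 0% = Melanotan II alone and 100% = Melanotan II plus saturating MCL0020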
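system = U2OS cells with stable human MC4R expression | also added = Melanotan II challenge after compound preincubation | dosing = one concentration, 6.5 µM nominal | incubation = compound 30 min, challenge 1 h, detection 1 h | measured by = TR-FRET with Eu-cAMP and labeled anti-cAMP, 671 nm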
MC4R barr agon = activates human MC4R beta-arrestin recruitment | P32245 | U2OS MC4R beta-arrestin complementation, luminescence; percent of melanotan II response, DMSO zero | activation, % at 8.9 µM | 360,000 compounds, 0.98% hits | AID 540308;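 active means activation above a per-plate cutoff, the mean activation of sample wells on that plate plus 3 SD, cut at about 8% in these data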
NOD2-RIPK2 inh = NOD2-RIPK2 protein interaction inhibition; CHO BLA complementation NOD2-RIPK2, CCF4 ratio; O43353; inhibition, % at 4.98 µM; AID 624267; 360,000 compounds, 0.38% hits; in the data active means inhibition above about 21%;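 further: 0% = vehicle only and 100% = reference blocker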
MC4R barr ag = human MC4R beta-arrestin agonism confirmation | shares compounds with MC4R barr agon | U2OS MC4R beta-arrestin recruitment, luminescence; scaled DMSO 0%, Melanotan II 100% | activation, % at 8.9 µM | 2,400 compounds, 31% hits | AID 602192;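 active means mean activation across replicates above the hit cutoff set in the earlier primary screen, cut at about 8% in these data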
MOR-DOR barr ag = activates mu-delta opioid heterodimer, MC4R agonist counter-screen; U2OS PathHunter beta-arrestin, beta-gal luminescence; percent of deltorphin B response, DMSO zero; shares compounds with MC4R barr agon; 2,400 compounds, 5.8% hits; activation, % at 9.2 µM;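 active means mean activation across replicates exceeds the hit threshold derived in the earlier primary screen, cut at about 18% in these data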;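 further: 100% = deltorphin B at 0.9 µM final and 0% = DMSO alone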
Target sequence (P35372 whole entry, looked up): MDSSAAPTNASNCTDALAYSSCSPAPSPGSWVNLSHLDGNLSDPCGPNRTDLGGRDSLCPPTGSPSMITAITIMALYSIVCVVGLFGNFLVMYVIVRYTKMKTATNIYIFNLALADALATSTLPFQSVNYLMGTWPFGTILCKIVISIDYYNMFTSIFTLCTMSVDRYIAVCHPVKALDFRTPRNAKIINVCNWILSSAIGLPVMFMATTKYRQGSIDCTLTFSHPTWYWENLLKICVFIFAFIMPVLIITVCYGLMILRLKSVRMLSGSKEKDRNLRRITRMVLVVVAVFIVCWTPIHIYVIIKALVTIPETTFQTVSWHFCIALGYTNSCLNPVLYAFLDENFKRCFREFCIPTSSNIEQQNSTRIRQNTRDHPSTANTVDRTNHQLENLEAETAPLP
Target sequence (P41143 whole entry, looked up): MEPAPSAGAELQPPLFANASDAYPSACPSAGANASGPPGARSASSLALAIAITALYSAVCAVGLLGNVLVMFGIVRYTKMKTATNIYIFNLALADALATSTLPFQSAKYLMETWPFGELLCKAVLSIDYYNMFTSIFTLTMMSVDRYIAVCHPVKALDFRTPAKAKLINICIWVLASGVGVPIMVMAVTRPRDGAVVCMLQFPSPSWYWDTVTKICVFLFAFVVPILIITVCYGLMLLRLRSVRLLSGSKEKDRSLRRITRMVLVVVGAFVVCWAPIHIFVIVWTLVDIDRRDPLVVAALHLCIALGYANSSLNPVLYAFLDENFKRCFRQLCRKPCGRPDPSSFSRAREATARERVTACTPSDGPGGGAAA
The depositor's hits bear a star; · = no result shown. Rows were chosen to be rich in hits. Some 2.1% of all compounds tested hit in one or more screens of this group.

SMILES	TLR9-MyD88 block	beta cell repl	TLR4-MyD88 BLA	MC4R antagonist	MC4R barr agon	NOD2-RIPK2 inh	MC4R barr ag	MOR-DOR barr ag
CCn1nnc2cc(C(=O)O)ccc21	-10	0	·	2	-1	2	·	·
COc1ccc(NC(=O)c2cc(-c3ccccn3)nc3c(C)cc(C)cc23)c(C)c1	-10	-6	·	20	12*	-10	3	3
O=C(CSc1nc2ccc(NC(=O)CSc3nnnn3Cc3ccccc3)cc2s1)Nc1ccccc1	1	-1	5	4	12*	-1	6	5
O=C(OC1CCN(c2ccc([N+](=O)[O-])cc2)CC1)c1ccccc1	-6	0	-7	2	20*	-5	2	6
COc1ccc(S(=O)(=O)N2CCOCC2)cc1NC(=O)c1cccs1	-6	-2	·	17	-3	6	·	·
COc1ccc(F)cc1-c1cc(NC(C)=O)c2ncc(-c3cccc(C(F)(F)F)c3)n2c1	·	·	·	9	19*	-13	15*	3
COc1ccc(NC2=Nc3cccc4cccc2c34)cc1OC	-1	-2	-5	-4	-2	-2	·	·
CCOC(=O)C1=CCN(S(=O)(=O)c2ccc(C)cc2)[C@H]1c1ccccc1Cl	·	·	·	·	·	-1	·	·
C/C(=N\N=C1\NC(=O)C(CC(=O)Nc2ccc(Cl)cc2)S1)c1ccco1 (configuration not stated)	9	-4	7	-3	0	-3	·	·
Cc1ccc(CNC(=O)c2ccc(COc3ccccc3)cc2)cc1	4	0	-1	-1	13*	-2	-1	4
CCNc1ccc(C(=O)OCC(=O)NCc2ccccc2Cl)cc1[N+](=O)[O-]	1	1	14	0	16*	-1	7	3
CC(C)(c1ccccc1)c1ccc(OCC(O)CNC2CCN(Cc3ccccc3)CC2)cc1 (configuration not stated)	11	-7	-1	7	25*	14	5	19*
C/C(=N\N=C1\NC(=O)C(CC(=O)Nc2ccc(C)c(Cl)c2)S1)C(C)(C)C (configuration not stated)	6	-5	0	15	16*	-2	5	5
CC(C)(C)c1ccc(S(=O)(=O)NNC(=O)c2cc3ccccc3[nH]2)cc1	-8	-4	·	10	17*	3	8	16
O=C(Nc1ccc(F)cc1F)c1c(C(F)(F)F)ccnc1Oc1cccc(C(F)(F)F)c1	5	0	·	-2	20*	-9	1	4
CCC(C)N(C(=O)CSc1nc(-c2cccs2)nc2ccccc12)C1CCS(=O)(=O)C1 (configuration not stated)	2	·	·	22	-2	0	·	·
NC(=O)CSc1nnnn1-c1ccccc1Cl	5	-1	-16	-10	1	7	·	·
O=C(NCc1csc(-c2cccs2)n1)Nc1cccc(Cl)c1	5	-2	·	0	9.8*	-2	3	6
COc1ccc(-c2cc(NC(C)=O)c3ncc(-c4ccc(OC)c(OC)c4)n3c2)cc1OC	·	·	·	11	15*	9	23*	2
O=C(CCS(=O)(=O)c1ccc(Br)cc1)NCc1ccc(F)cc1	-1	-2	·	-7	-1	-5	·	·
Cc1ccc(S(=O)(=O)N2CCC(C(=O)Nc3nnc(C4CCCC4)s3)CC2)cc1	9	-3	-19	1	1	-6	·	·
CCCCCCCCCCOC(=O)Cn1c(COc2cccc(C)c2)[n+](C)c2ccccc21	2	-4	·	-5	19*	-5	28*	15
CCOC(=O)c1oc2ccc(S(=O)(=O)N3CCC(C)CC3)cc2c1C	-13	-2	-2	4	13*	-2	-1	5
COc1ccc(-c2ccc(-c3noc(-c4ccccc4OC)n3)c(OC)n2)cc1	7	-2	4	5	10*	4	2	1
Cc1ccc(-n2nnc3c(SCC(=O)NCc4ccco4)ncnc32)cc1	-1	-4	-2	4	13*	-5	1	5
SMILES	TLR9-MyD88 block	beta cell repl	TLR4-MyD88 BLA	MC4R antagonist	MC4R barr agon	NOD2-RIPK2 inh	MC4R barr ag	MOR-DOR barr ag
O=C(NC1CCCCC1)C1c2ccccc2OCC(=O)N1Cc1ccccc1 (configuration not stated)	·	·	·	·	·	-20	·	·
CC1(C)CC(=O)C=C(c2ccc(-c3cccc(C(N)=O)c3)cc2)C1=O	1	·	·	1	0	4	·	·
Cc1ccc(S(=O)(=O)N2CCN(CCNC(=O)C(=O)Nc3ccc(F)cc3)CC2)cc1	-6	0	·	24	14*	6	0	6
Cc1ccc(-c2csc(NC(=O)CSc3ncn(-c4ccccc4)n3)n2)cc1	3	-2	-2	-3	11*	-3	5	5
COc1ccc(N2CCN(c3cc(C)c4ccccc4n3)CC2)cc1	-1	-3	4	-2	16*	0	0	4
Cc1noc(C)c1CSc1nc2sc(C)c(C)c2c(=O)n1-c1ccccc1	-8	0	7	7	11*	-9	-2	5
CC(C)(C)c1ccc(C(=O)NC(=O)COC(=O)c2ccco2)cc1	-5	2	·	-7	13*	-8	1	7
CCCCCCN1C=C/C(=C\C=C(C#N)C#N)c2ccccc21	-2	-4	1	-1	11*	-2	12*	13
COc1ccc(S(=O)(=O)Nc2ccccn2)cc1	5	3	·	13	0	-10	·	·
CCC(C)(C)NC(=O)C(c1ccc(F)cc1)N(CCOC)C(=O)CCC(=O)Nc1nccs1 (configuration not stated)	-6	2	·	13	0	3	·	·
COc1ccc(C2CC(c3ccc([N+](=O)[O-])cc3)=NN2C(=O)c2ccccc2)cc1OC (configuration not stated)	6	-3	1	8	1	-12	·	·
Cc1ccccc1OCC(=O)N/N=C/c1cc2ccccc2nc1Cl	-8	-3	6	1	3	-15	·	·
Cc1sc(NC(=O)Cn2c(=O)oc3ccccc32)nc1-c1ccc(Cl)cc1	3	-4	-21	0	13*	0	3	7
NC(=O)CCN1CCN(C(=O)c2ccc3nc(Cc4cccc(Cl)c4)oc3c2)CC1	3	-1	·	-1	-1	-1	·	·
Cc1c(C(=O)Nc2ccc(F)cc2)sc2ncn(CC(=O)N3CCCCC3)c(=O)c12	5	0	·	-1	-2	1	·	·
Cc1cc(C)c2cc(C#N)c(NCCCN)nc2c1	·	·	·	·	·	-3	·	·
CC(C)=CCC/C(C)=C/C=N/NC(=O)c1ccc([N+](=O)[O-])cc1	6	-2	15	-2	15*	0	-2	8
